Measured values taken from ChEMBL document CHEMBL4351001, “2-Aminoimidazole-based antagonists of the 5-HT6 receptor - A new concept in aminergic GPCR ligand design” (Eur J Med Chem, 2019).
pKi: −log10 of the molar value. Calls of active or inactive are those of the source. The calls are words filed in the database; no cut-off is given here.

How the values were obtained:
[1] = Solubility of compound in water; type: physicochemical; conditions: water; read-out: solubility
hERG (KCNH2) = hERG (KCNH2) (Homo sapiens, UniProt Q12809); test: Displacement of [3H] dofetilide from human recombinant ERG at 10^-6 M measured after 60 mins by scintillation counting method relative to control; conditions: probe [3H]dofetilide
[2] = biological target: T1, 5-hydroxytryptamine receptor 2C (Homo sapiens) (UniProt P28335); test: Displacement of [3H]mesulergine from human recombinant 5HT2C serotonin receptor at 10^-6M incubated for 120 mins by scintillation counter method relative to control
T1 sequence (whole entry): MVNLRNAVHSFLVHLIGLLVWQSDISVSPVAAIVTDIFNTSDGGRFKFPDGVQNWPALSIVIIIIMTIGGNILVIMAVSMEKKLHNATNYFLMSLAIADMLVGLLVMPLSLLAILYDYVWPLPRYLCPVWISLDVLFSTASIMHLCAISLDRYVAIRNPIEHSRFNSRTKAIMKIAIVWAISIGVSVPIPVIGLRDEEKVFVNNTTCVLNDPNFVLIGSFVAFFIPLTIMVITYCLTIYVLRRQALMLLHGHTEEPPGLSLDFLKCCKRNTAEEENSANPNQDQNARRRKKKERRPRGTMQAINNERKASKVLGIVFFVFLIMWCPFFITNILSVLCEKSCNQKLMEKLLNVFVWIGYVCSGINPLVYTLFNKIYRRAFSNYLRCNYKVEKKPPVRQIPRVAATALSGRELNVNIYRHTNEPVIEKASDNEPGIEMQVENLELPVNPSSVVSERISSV

[3] = biological target: T2, 5-hydroxytryptamine receptor 1A (Homo sapiens, UniProt P08908); test: Displacement of [3H]-8-OH-DPAT from human 5HT1A receptor expressed in HEK293 cells incubated for 1 hr by liquid scintillation counter method; type: cell-based; conditions: read-out: Ki
T2 sequence (P08908 whole entry): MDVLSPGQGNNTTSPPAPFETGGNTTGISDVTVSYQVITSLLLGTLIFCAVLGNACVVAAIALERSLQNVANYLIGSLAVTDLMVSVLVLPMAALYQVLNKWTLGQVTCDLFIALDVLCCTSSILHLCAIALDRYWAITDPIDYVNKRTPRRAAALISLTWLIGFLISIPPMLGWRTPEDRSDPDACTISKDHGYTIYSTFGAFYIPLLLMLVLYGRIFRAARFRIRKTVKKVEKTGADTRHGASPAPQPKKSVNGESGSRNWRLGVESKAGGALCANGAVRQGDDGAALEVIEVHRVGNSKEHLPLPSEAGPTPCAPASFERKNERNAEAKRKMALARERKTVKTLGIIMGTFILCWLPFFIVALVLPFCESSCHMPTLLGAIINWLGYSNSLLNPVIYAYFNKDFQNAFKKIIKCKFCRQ
In short: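 HEK293 cells stably expressing human 5-HT1AR; membranes in 50 mM Tris–HCl, 0.1 mM EDTA, 4 mM MgCl2, 10 μM pargyline, 0.1% ascorbate; incubated 1 h at room temperature, then filtered. Nonspecific binding defined with 10 μM 5-HT.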

[4] = biological target: T3, Muscarinic acetylcholine receptor M1 (Homo sapiens) (UniProt P11229); test: Displacement of [3H] pirenzepine from human recombinant muscarinic M1 receptor at 10^-6 M measured after 60 mins by scintillation counter method relative to control
T3 sequence (whole entry): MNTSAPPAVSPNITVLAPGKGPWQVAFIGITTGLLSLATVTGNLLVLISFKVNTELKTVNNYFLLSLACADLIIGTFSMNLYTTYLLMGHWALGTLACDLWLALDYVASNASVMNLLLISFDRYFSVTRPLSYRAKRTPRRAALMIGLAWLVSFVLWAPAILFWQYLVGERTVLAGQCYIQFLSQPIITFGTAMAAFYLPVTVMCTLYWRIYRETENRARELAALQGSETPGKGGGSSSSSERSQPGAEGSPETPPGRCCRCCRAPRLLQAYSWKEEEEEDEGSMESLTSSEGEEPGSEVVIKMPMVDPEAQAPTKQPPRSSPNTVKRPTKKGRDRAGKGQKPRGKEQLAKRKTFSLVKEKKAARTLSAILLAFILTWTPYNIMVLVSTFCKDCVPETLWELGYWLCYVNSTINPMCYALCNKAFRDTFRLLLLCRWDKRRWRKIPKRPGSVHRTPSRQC

[5] = biological target: T4, Muscarinic acetylcholine receptor M5 (Homo sapiens) (UniProt P08912); test: Displacement of [3H]4-DAMP from human recombinant muscarinic M5 receptor at 10^-6 M measured after 60 mins by scintillation counter method relative to control
T4 sequence (whole entry): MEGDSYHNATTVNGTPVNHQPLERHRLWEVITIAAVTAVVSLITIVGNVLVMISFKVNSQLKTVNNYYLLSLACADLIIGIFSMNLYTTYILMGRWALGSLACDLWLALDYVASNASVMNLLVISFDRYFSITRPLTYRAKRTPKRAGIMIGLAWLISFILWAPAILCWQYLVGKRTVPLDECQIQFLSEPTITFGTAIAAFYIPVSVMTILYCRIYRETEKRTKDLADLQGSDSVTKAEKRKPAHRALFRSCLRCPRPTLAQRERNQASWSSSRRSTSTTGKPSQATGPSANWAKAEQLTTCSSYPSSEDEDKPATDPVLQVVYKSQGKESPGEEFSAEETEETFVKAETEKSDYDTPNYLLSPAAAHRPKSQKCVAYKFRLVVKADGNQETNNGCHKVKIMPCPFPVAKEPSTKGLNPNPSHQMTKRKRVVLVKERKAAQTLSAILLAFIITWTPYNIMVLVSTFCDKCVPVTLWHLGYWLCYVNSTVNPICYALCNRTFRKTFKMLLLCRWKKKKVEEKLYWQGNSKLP

[6] = biological target: T5, Alpha-1A adrenergic receptor (Rattus norvegicus) (UniProt P43140); test: Displacement of [3H] prazosin from rat alpha 1A adrenergic receptor at 10^-6 M measured after 60 mins by scintillation counter method relative to control
T5 sequence (whole entry): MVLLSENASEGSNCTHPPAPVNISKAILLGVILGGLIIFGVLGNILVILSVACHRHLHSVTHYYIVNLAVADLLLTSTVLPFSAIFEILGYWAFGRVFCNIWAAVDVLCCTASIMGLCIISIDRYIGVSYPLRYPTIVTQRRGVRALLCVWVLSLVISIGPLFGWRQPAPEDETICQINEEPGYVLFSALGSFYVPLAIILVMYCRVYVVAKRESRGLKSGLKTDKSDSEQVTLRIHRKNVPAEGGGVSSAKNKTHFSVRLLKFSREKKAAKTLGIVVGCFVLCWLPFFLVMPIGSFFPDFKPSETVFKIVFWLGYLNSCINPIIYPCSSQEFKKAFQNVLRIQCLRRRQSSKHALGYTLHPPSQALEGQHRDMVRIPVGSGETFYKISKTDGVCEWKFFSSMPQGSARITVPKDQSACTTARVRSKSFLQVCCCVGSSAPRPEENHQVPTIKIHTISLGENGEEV

[7] = biological target: 5-hydroxytryptamine receptor 2B (Homo sapiens) (UniProt P41595); test: Displacement of [3H] mesulergine from human recombinant 5HT2B receptor at 10^-6 M measured after 60 mins by scintillation counting method relative to control
[8] = biological target: 5-hydroxytryptamine receptor 2A (Homo sapiens, UniProt P28223); test: Displacement of [3H]ketanserin from human 5HT2A receptor expressed in CHOK1 cells incubated for 1 hr by liquid scintillation counter method; type: cell-based; conditions: read-out: Ki
Rattus norvegicus = test: Reversal of scopolamine induced cognitive impairment impairment in Sprague-Dawley rat at 1 mg/kg, po pre treated for 2 hrs followed by scopolamine addition further treated for 30 mins and measured after 1 hr by novel object recognition test; type: functional, organism-based
In short: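 Male Sprague–Dawley rats (~250 g); open-field habituation 5 min 24 h before test. Compounds p.o. 120 min and scopolamine 1.25 mg/kg i.p. 30 min before 3-min familiarization trial; 3-min recognition trial 1 h later. Exploration video-tracked; discrimination index computed; one-way ANOVA with Newman–Keuls; n = 9–10 per group; mean ± SEM.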

in vitro [9] = conditions: rat, microsomes
in vitro [10] = conditions: rat, microsomes; remark: listed apart in the source

5-hydroxytryptamine receptor 2B (Homo sapiens), sequence (P41595 whole entry): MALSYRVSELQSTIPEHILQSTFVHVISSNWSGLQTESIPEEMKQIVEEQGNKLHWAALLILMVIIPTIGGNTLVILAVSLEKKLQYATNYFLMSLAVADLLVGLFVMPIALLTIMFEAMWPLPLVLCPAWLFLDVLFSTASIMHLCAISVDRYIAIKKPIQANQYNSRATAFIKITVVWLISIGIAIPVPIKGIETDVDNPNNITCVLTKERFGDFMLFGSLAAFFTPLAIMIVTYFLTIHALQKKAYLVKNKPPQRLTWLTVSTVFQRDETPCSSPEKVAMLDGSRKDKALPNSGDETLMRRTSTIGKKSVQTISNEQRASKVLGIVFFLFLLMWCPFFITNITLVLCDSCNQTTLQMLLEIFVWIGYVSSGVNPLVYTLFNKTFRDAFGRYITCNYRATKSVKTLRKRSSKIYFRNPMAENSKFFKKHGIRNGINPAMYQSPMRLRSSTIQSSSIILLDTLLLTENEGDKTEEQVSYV
5-hydroxytryptamine receptor 2A, sequence (P28223 whole entry): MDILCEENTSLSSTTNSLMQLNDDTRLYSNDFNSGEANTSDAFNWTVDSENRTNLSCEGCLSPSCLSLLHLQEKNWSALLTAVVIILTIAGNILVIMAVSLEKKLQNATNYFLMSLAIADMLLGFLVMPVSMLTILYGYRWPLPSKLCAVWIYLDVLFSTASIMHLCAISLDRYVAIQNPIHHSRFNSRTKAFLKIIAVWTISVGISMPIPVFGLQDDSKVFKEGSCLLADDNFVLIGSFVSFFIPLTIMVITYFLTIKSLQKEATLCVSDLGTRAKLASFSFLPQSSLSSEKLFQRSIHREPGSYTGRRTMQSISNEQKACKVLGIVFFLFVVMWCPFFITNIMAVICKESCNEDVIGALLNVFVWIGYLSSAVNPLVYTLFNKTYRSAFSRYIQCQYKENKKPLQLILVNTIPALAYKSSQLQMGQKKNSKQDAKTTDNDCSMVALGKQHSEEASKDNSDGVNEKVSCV
hERG (KCNH2), sequence (Q12809 whole entry): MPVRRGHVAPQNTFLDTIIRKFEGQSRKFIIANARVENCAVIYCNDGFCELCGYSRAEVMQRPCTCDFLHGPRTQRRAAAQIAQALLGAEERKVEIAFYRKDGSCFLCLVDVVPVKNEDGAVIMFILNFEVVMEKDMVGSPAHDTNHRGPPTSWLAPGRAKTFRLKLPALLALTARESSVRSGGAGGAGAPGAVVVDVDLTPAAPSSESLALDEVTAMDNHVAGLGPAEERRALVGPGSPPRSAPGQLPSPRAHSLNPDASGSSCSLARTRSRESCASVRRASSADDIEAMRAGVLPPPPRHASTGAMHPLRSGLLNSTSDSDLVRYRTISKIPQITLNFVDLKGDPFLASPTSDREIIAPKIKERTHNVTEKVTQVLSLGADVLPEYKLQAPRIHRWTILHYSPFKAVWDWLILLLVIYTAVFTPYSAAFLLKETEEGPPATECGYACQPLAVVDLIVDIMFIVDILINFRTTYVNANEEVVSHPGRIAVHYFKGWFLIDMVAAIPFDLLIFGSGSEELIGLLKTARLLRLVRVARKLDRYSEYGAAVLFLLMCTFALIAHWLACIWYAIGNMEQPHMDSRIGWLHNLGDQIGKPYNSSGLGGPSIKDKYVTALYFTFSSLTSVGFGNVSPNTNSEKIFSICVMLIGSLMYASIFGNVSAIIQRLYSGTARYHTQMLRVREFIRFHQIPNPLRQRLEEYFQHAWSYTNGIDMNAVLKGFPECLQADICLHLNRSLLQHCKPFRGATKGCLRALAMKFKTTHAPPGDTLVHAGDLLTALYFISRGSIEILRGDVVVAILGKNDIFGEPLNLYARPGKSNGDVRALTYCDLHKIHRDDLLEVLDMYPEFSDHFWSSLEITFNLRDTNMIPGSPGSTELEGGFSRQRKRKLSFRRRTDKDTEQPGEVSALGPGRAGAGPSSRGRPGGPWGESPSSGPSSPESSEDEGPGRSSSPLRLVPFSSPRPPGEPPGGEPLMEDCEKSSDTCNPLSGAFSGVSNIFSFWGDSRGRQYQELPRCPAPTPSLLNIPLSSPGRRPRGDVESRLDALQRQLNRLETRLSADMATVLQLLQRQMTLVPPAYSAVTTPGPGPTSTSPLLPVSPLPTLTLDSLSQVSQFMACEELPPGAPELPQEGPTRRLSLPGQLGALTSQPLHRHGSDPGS

| Structure (SMILES) | solubility [1] | inhibition at 1 h, 1 µM (hERG (KCNH2)) | inhibition [2] | pKi [3] | inhibition [4] | inhibition [5] | inhibition [6] | inhibition [7] | pKi [8] | Activity (Rattus norvegicus) | microsomal CLint (in vitro [9]) | half-life (in vitro [10]) |
| --- | --- | --- | --- | --- | --- | --- | --- | --- | --- | --- | --- | --- |
| CC(=O)Nc1nc(C)c(-c2cn(S(=O)(=O)c3ccccc3)c3ccccc23)[nH]1.Cl | 100 to 10000 µg/mL | 2.4% | – | – | – | – | – | – | – | – | – | – |
| Cc1nc(N)[nH]c1-c1cn(S(=O)(=O)c2ccccc2)c2ccccc12 | – | – | 71.6% | < 5.00 | 3.8% | 7.6% | 12.2% | 4.5% | 7.00 | – | – | – |
| COc1cc2c(cc1OC)C(=O)C(CC1CCN(Cc3ccccc3)CC1)C2 (centres undefined) [DONEPEZIL] | – | – | – | – | – | – | – | – | – | Active | 17.6 µL/min/mg | 1.32 h |
| COc1ccc2c(c1)c(-c1cnc(N)[nH]1)cn2S(=O)(=O)c1ccccc1 | – | – | 82% | < 5.00 | 6.7% | 5.6% | 33.1% | 1.7% | 6.10 | – | – | – |
